Data published in PMC4485437 (Biochemistry, 2015).

How the values were obtained:
EcMTAN [1] = target: T1, EcMTAN (Escherichia coli, UniProt P0AF12); assay: Luminescence-based steady-state kinetic assay; format: biochemical; conditions: substrate MTA
In short: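 His6-tagged enzyme was expressed in E. coli BL21(DE3) (1 mM IPTG, 37°C, 10 h) and purified on Ni-NTA. Product adenine was converted to ATP by excess yeast APRTase (20 microunits/well) and C. symbiosum PPDK (320 microunits/well), then read by luciferase luminescence at 570 nm. Enzyme 5–25 pM; reactions started with 0.02–1 μM MTA.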

VcMTANV153I [2] = target: T2, VcMTANV153I (Vibrio cholerae serotype O1, UniProt Q9KPI8, V153I); assay: Luminescence-based steady-state kinetic assay; format: biochemical; conditions: substrate MTA
VcMTAN (WT) [3] = target: T3, VcMTAN (WT) (Vibrio cholerae serotype O1, UniProt Q9KPI8); assay: Luminescence-based steady-state kinetic assay; format: biochemical; conditions: substrate MTA
[4] = target: T4, VcMTANA113P/V153I (VcMTANDOUBLE) (Vibrio cholerae serotype O1, UniProt Q9KPI8, A113P/V153I); assay: Luminescence-based steady-state kinetic assay; format: biochemical; conditions: substrate MTA
VcMTANA113P [5] = target: T5, VcMTANA113P (Vibrio cholerae serotype O1, UniProt Q9KPI8, A113P); assay: Luminescence-based steady-state kinetic assay; format: biochemical; conditions: substrate MTA
[6] = target: T6, VcMTANA113P/V153I/R158G (Vc[…]) (Vibrio cholerae serotype O1, UniProt Q9KPI8, A113P/R158G/V153I); assay: Luminescence-based steady-state kinetic assay; format: biochemical; conditions: substrate MTA
[7] = tested on: E. coli DHFR (EcDHFR) Asp27Glu; conditions: Asp27Glu vs native EcDHFR; cited from earlier work
VcMTAN (WT) [8] = target: T3, VcMTAN (WT); assay: Isothermal titration calorimetry; format: binding; conditions: 25°C; for ΔG: calculated from Ki*; for TΔS: from Gibbs free energy equation
In short: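 Enzyme expressed in E. coli BL21(DE3) and Ni-NTA purified, then stripped of bound adenine by dialysis against phosphate buffer with activated charcoal. Sample cell held 60–120 μM dimer; test compound in dialysate was injected, degassed solutions, 25°C. Fit to a two-independent-site model gave ΔH per catalytic site. ΔG = RT ln Ki*, with Ki* from 0.8 mM MTA plus xanthine oxidase at 305 nm. −TΔS came from the Gibbs equation.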

VcMTANV153I [9] = target: T2, VcMTANV153I; assay: Titration of [14C]MTDIA to MTAN; format: binding; conditions: MTAN dimer 27−33 μM
EcMTAN [10] = target: T1, EcMTAN; assay: Isothermal titration calorimetry; format: binding; conditions: 25°C; for ΔG: calculated from Ki*; for TΔS: from Gibbs free energy equation
In short: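 Copurified adenine stripped by dialysis against phosphate buffer with activated charcoal. 60–120 μM dimer in cell, dialysate as reference. Test compound in dialysate; solutions filtered and degassed. Titrated at 25°C. Isotherms fit to two independent sites; ΔH from integrated heat. ΔG = RT ln Ki*, using first-site […] from low-substrate luciferase-coupled assay. −TΔS from ΔG = ΔH − TΔS.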

[11] = target: T4, VcMTANA113P/V153I (VcMTANDOUBLE); assay: Titration of [14C]MTDIA to MTAN; format: binding; conditions: MTAN dimer 27−33 μM
VcMTANA113P [12] = target: T5, VcMTANA113P; assay: Isothermal titration calorimetry; format: binding; conditions: for ΔH / ΔG / TΔS: 25°C; for ΔG: calculated from Ki*; for TΔS: from Gibbs free energy equation
VcMTAN (WT) [13] = target: T3, VcMTAN (WT); assay: Titration of [14C]MTDIA to MTAN; format: binding; conditions: MTAN dimer 27−85 μM
VcMTANV153I [14] = target: T2, VcMTANV153I; assay: Isothermal titration calorimetry; format: binding
[15] = target: T4, VcMTANA113P/V153I (VcMTANDOUBLE); assay: Isothermal titration calorimetry; format: binding
VcMTANA113P [16] = target: T5, VcMTANA113P; assay: Titration of [14C]MTDIA to MTAN; format: binding; conditions: MTAN dimer 27−33 μM
[17] = target: T6, VcMTANA113P/V153I/R158G (Vc[…]); assay: Isothermal titration calorimetry; format: binding; conditions: single site, 25°C
[18] = single site, 25°C, from Gibbs free energy equation

Question: For 5′-methylthioadenosine [MTA], which kcat (EcMTAN [1]) is on record?
Answer: 0.32 ± 0.01 s⁻¹

Question: What about the Km (EcMTAN [1]; first-catalytic site filling) of the same compound?
Answer: 0.139 ± 0.018 µM

Question: What about the kcat (VcMTANV153I [2]) of the same compound?
Answer: (7.9 ± 4) × 10^−3 s^−1

Question: What about the Km (VcMTANV153I [2]; first-catalytic site filling) of the same compound?
Answer: 0.43 ± 0.047 µM

Question: And the kcat (VcMTAN (WT) [3])?
Answer: 0.18 ± 0.01 s⁻¹

Question: What about the Km (VcMTAN (WT) [3]; first-catalytic site filling) of the same compound?
Answer: 0.061 ± 0.006 µM

Question: And the kcat [4]?
Answer: (7.4 ± 3) × 10^−2 s^−1

Question: What about the Km ([4]; first-catalytic site filling) of the same compound?
Answer: 0.202 ± 0.023 µM

Question: And the kcat (VcMTANA113P [5])?
Answer: 0.17 ± 0.01 s⁻¹

Question: What about the Km (VcMTANA113P [5]; first-catalytic site filling) of the same compound?
Answer: 0.262 ± 0.029 µM

Question: And the kcat [6]?
Answer: 0.11 ± 0.01 s⁻¹

Question: What about the Km ([6]; first-catalytic site filling) of the same compound?
Answer: 0.536 ± 0.122 µM

Question: With `Nc1nc(=O)c2c([nH]1)NCC(CNc1ccc(C(=O)N[C@@H](CCC(=O)O)C(=O)O)cc1)=N2` [DHF, 7,8-dihydrofolate] as the compound, how does the “KM(DHF) increase” value [7] read?
Answer: 20 fold

Question: For `CSC[C@H]1CN(Cc2c[nH]c3c(N)ncnc23)C[C@@H]1O` [MTDIA, 4′-deaza-1′-aza-2′-deoxy-1′-(9-[^14C]methylene)-Immucillin-A], which ΔH (VcMTAN (WT) [8]; first site) is on record?
Answer: -6.0 ± 0.2 kcal/mol

Question: What about the ΔG (VcMTAN (WT) [8]; first site) of the same compound?
Answer: -15.8 ± 0.1 kcal/mol

Question: What about the TΔS (VcMTAN (WT) [8]; first site) of the same compound?
Answer: -9.8 ± 0.2 kcal/mol

Question: What about the ΔH (VcMTAN (WT) [8]; second site) of the same compound?
Answer: -2.6 ± 0.3 kcal/mol

Question: What about the ΔG (VcMTAN (WT) [8]; second site) of the same compound?
Answer: -14.3 ± 0.2 kcal/mol

Question: And the TΔS (VcMTAN (WT) [8]; second site)?
Answer: -11.7 ± 0.4 kcal/mol

Question: What about the “binding of MTDIA* on titration to one or two catalytic sites per dimer” value (“binding of MTDIA* on titration … per dimer” below) (VcMTANV153I [9]) of the same compound?
Answer: left more MTDIA* unbound as both the first and second sites were titrated

Question: And the ΔH (EcMTAN [10]; first site)?
Answer: -18.9 ± 0.2 kcal/mol

Question: And the ΔG (EcMTAN [10]; first site)?
Answer: -17.4 ± 0.9 kcal/mol

Question: What about the TΔS (EcMTAN [10]; first site) of the same compound?
Answer: 1.5 ± 0.9 kcal/mol

Question: What about the ΔH (EcMTAN [10]; second site) of the same compound?
Answer: -16.8 ± 0.2 kcal/mol

Question: And the ΔG (EcMTAN [10]; second site)?
Answer: -10.2 ± 0.1 kcal/mol

Question: What about the TΔS (EcMTAN [10]; second site) of the same compound?
Answer: 6.6 ± 0.2 kcal/mol

Question: What about the “binding of MTDIA* on titration … per dimer” value [11] of the same compound?
Answer: left more MTDIA* unbound as both the first and second sites were titrated

Question: What about the “enthalpy of MTDIA binding less favorable than parent VcMTAN” value (VcMTANA113P [12]; VcMTANA113P vs VcMTAN) of the same compound?
Answer: 3 kcal/mol

Question: What about the ΔH (VcMTANA113P [12]; first site) of the same compound?
Answer: -2.9 ± 0.1 kcal/mol

Question: What about the ΔG (VcMTANA113P [12]; first site) of the same compound?
Answer: -13.9 ± 0.1 kcal/mol

Question: What about the TΔS (VcMTANA113P [12]; first site) of the same compound?
Answer: -11.0 ± 0.1 kcal/mol

Question: What about the ΔH (VcMTANA113P [12]; second site) of the same compound?
Answer: -1.8 ± 0.2 kcal/mol

Question: What about the ΔG (VcMTANA113P [12]; second site) of the same compound?
Answer: -13.5 ± 0.8 kcal/mol

Question: And the TΔS (VcMTANA113P [12]; second site)?
Answer: -11.7 ± 0.8 kcal/mol

Question: And the “binding of MTDIA* on titration … per dimer” value (VcMTAN (WT) [13])?
Answer: complete binding at the first site and near-stoichiometric binding at the second site

Question: What about the “enthalpy of MTDIA binding more favorable than that of VcMTANA113P” value (VcMTANV153I [14]; VcMTANV153I vs VcMTANA113P) of the same compound?
Answer: -2.0 kcal/mol

Question: And the ΔH (VcMTANV153I [14]; single site, 25°C)?
Answer: -4.9 ± 0.1 kcal/mol

Question: What about the TΔS (VcMTANV153I [14]; [18]) of the same compound?
Answer: -5.7 ± 0.2 kcal/mol

Question: What about the “enthalpy of MTDIA binding more favorable than that of VcMTANA113P” value ([15]; VcMTANDOUBLE vs VcMTANA113P) of the same compound?
Answer: -1.0 kcal/mol

Question: What about the ΔH ([15]; single site, 25°C) of the same compound?
Answer: -3.9 ± 0.1 kcal/mol

Question: What about the ΔG ([15]; single site, 25°C, calculated from Ki*) of the same compound?
Answer: -15.7 ± 0.1 kcal/mol

Question: What about the TΔS [15, 18] of the same compound?
Answer: -11.8 ± 0.1 kcal/mol

Question: And the “binding of MTDIA* on titration … per dimer” value (VcMTANA113P [16])?
Answer: complete binding at the first site and near-stoichiometric binding at the second site

Question: And the ΔH [17]?
Answer: -4.8 ± 0.2 kcal/mol

Question: What about the ΔG ([17]; calculated from Ki*) of the same compound?
Answer: -13.3 ± 0.1 kcal/mol

Question: What about the TΔS ([17]; from Gibbs free energy equation) of the same compound?
Answer: -8.5 ± 0.2 kcal/mol

Question: Which methotrexate affinity decrease [7] does the source give for `CN(Cc1cnc2nc(N)nc(N)c2n1)c1ccc(C(=O)N[C@@H](CCC(=O)O)C(=O)O)cc1` [methotrexate] here?
Answer: 176 fold
